Format in all cases: functional
The test system of experiment [1] is Staphylococcus aureus. The experiment is described as follows: Antibacterial activity against Staphylococcus aureus 209PJC after 24 hrs. The method in brief: (§1)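 Value is the minimal inhibitory concentration (MIC) against the test organism, read after 24 h of incubation.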
The test system of experiment [2] is Staphylococcus aureus. The experiment is described as follows: Antibacterial activity against methicillin-resistant Staphylococcus aureus 97-115 after 24 hrs. A digest of the protocol: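 Read-out is the minimal inhibitory concentration (MIC), taken after 24 h incubation with the test organism.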
Experiment [3] relates to Escherichia coli. The experiment is described as follows: Antibacterial activity against Escherichia coli NIHJ JC-2 after 24 hrs. A digest of the protocol:
as §1

Experiment [4] concerns Pseudomonas aeruginosa. The experiment is described as follows: Antibacterial activity against Pseudomonas aeruginosa PAO1. A digest of the protocol: as §1
Experiment [5] deals with Escherichia coli. The experiment is described as follows: Bactericidal activity against Escherichia coli NIHJ JC-2 preincubated for 1 min before addition of growth medium measured after 40 to 48 hrs.
The subject of experiment [6] is Staphylococcus aureus. The experiment is described as follows: Bactericidal activity against Staphylococcus aureus 209PJC preincubated for 5 mins before addition of growth medium measured after 40 to 48 hrs.
The subject of experiment [7] is Pseudomonas aeruginosa. The experiment is described as follows: Bactericidal activity against Pseudomonas aeruginosa PAO1 preincubated for 5 mins before addition of growth medium measured after 40 to 48 hrs.
The subject of experiment [8] is Staphylococcus aureus. The experiment is described as follows: Bactericidal activity against methicillin-resistant Staphylococcus aureus 97-115 preincubated for 5 mins before addition of growth medium measured after 40 to 48 hrs. A digest of the protocol: (§2)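 Read-out is the minimal bactericidal concentration (MBC), taken after 1, 3 and 5 min contact of compound with the test organism.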

For experiment [9], the system named is Escherichia coli. The experiment is described as follows: Bactericidal activity against Escherichia coli NIHJ JC-2 preincubated for 5 mins before addition of growth medium measured after 40 to 48 hrs.
Experiment [10] deals with Pseudomonas aeruginosa. Briefly: Bactericidal activity against Pseudomonas aeruginosa PAO1 preincubated for 1 min before addition of growth medium measured after 40 to 48 hrs.
For experiment [11], the system named is Escherichia coli. The experiment is described as follows: Bactericidal activity against Escherichia coli NIHJ JC-2 preincubated for 3 mins before addition of growth medium measured after 40 to 48 hrs.
In experiment [12] the test system is Staphylococcus aureus. The experiment is described as follows: Bactericidal activity against methicillin-resistant Staphylococcus aureus 97-115 preincubated for 3 mins before addition of growth medium measured after 40 to 48 hrs. A digest of the protocol: as §2
The test system of experiment [13] is Staphylococcus aureus. Briefly: Bactericidal activity against Staphylococcus aureus 209PJC preincubated for 1 min before addition of growth medium measured after 40 to 48 hrs.
The subject of experiment [14] is Staphylococcus aureus. The experiment is described as follows: Bactericidal activity against Staphylococcus aureus 209PJC preincubated for 3 mins before addition of growth medium measured after 40 to 48 hrs.
Experiment [15] relates to Pseudomonas aeruginosa. Briefly: Bactericidal activity against Pseudomonas aeruginosa PAO1 preincubated for 3 mins before addition of growth medium measured after 40 to 48 hrs.
Experiment [16] concerns Staphylococcus aureus. Briefly: Bactericidal activity against methicillin-resistant Staphylococcus aureus 97-115 preincubated for 1 min before addition of growth medium measured after 40 to 48 hrs. A digest of the protocol:
as §2

Molecules are shown by their SMILES.

As a reminder, the MIC is the smallest concentration in the dilution series that meets the test's criterion for growth inhibition. `CC(=O)O.CCCCCCCCNC1=NC(NCCC)=NC(C)(C)N1`: the minimal inhibitory concentration (MIC) in the experiment with Staphylococcus aureus [1] amounted to 1.6 µg/mL; in the experiment with Staphylococcus aureus [2], 6.3 µg/mL; in the experiment with Escherichia coli [3] it was 100 µg/mL; in the experiment with Pseudomonas aeruginosa [4], 100 µg/mL.
As a reminder, the MBC is the smallest concentration meeting the test's criterion for killing. Low readings indicate more potent killing, high ones less potent killing. With `CC(=O)O.CCCCCCCCNC1=NC(C)(C)NC(NCc2ccc(C(F)(F)F)cc2)=N1`, the MIC in the experiment on Staphylococcus aureus [1] amounted to 0.4 µg/mL; in the experiment with Staphylococcus aureus [2], 0.8 µg/mL; against Escherichia coli [3] it was 50 µg/mL; against Pseudomonas aeruginosa [4] it was 25 µg/mL. Besides, the MBC in the experiment on Escherichia coli [5] turned out to be 3.1 µg/mL; against Staphylococcus aureus [6] it was 6.3 µg/mL; with Pseudomonas aeruginosa [7] it was 6.3 µg/mL; in the experiment on Staphylococcus aureus [8], 6.3 µg/mL; with Escherichia coli [9], 3.1 µg/mL; against Pseudomonas aeruginosa [10] it was 12.5 µg/mL. The MBC in the experiment with Escherichia coli [11] came to 3.1 µg/mL; against Staphylococcus aureus [12], 6.3 µg/mL; in the experiment with Staphylococcus aureus [13] it was 12.5 µg/mL; in the experiment with Staphylococcus aureus [14], 6.3 µg/mL; in the experiment on Pseudomonas aeruginosa [15] it was 6.3 µg/mL; in the experiment on Staphylococcus aureus [16] it was 6.3 µg/mL.
Take `CC(=O)O.CCCCCCCCCCCNC1=NC(C)(C)NC(NCc2ccccc2)=N1`: the MIC in the experiment on Staphylococcus aureus [1] came out at 0.4 µg/mL; against Staphylococcus aureus [2], 0.8 µg/mL; with Escherichia coli [3], 100 µg/mL; against Pseudomonas aeruginosa [4], 100 µg/mL.
In the case of `CC(=O)O.CCCCCCCCNC1=NC(C)(C)NC(NCc2ccc(Cl)cc2)=N1`, the minimal inhibitory concentration (MIC) in the experiment with Staphylococcus aureus [1] worked out at 0.8 µg/mL; in the experiment with Staphylococcus aureus [2], 0.8 µg/mL; with Escherichia coli [3], 25 µg/mL; with Pseudomonas aeruginosa [4], 25 µg/mL. The MBC was 3.1 µg/mL with Escherichia coli [5]; 3.1 µg/mL in the experiment on Staphylococcus aureus [6]; 1.6 µg/mL in the experiment on Pseudomonas aeruginosa [7]; 6.3 µg/mL against Staphylococcus aureus [8]; 1.6 µg/mL in the experiment with Escherichia coli [9]; 6.3 µg/mL with Pseudomonas aeruginosa [10]. The MBC against Escherichia coli [11] came out at 1.6 µg/mL; with Staphylococcus aureus [12], 6.3 µg/mL; against Staphylococcus aureus [13], 3.1 µg/mL; with Staphylococcus aureus [14], 3.1 µg/mL; in the experiment with Pseudomonas aeruginosa [15], 1.6 µg/mL; in the experiment on Staphylococcus aureus [16] it was 6.3 µg/mL.
Turning to `CC(=O)O.CCCCCCCCNC1=NC(C)(C)NC(NCc2ccccc2Cl)=N1`, the minimum inhibitory concentration (MIC) against Staphylococcus aureus [1] was determined as 0.8 µg/mL; in the experiment on Staphylococcus aureus [2], 0.8 µg/mL; against Escherichia coli [3], 25 µg/mL; with Pseudomonas aeruginosa [4], 25 µg/mL. The MBC amounted to 3.1 µg/mL against Escherichia coli [5]; 6.3 µg/mL against Staphylococcus aureus [6]; 1.6 µg/mL in the experiment with Pseudomonas aeruginosa [7]; 6.3 µg/mL in the experiment with Staphylococcus aureus [8]; 1.6 µg/mL in the experiment on Escherichia coli [9]; 6.3 µg/mL in the experiment on Pseudomonas aeruginosa [10]. Moreover, the minimum bactericidal concentration (MBC) in the experiment with Escherichia coli [11] was 3.1 µg/mL; with Staphylococcus aureus [12], 6.3 µg/mL; with Staphylococcus aureus [13] it was 12.5 µg/mL; in the experiment on Staphylococcus aureus [14], 6.3 µg/mL; in the experiment on Pseudomonas aeruginosa [15], 3.1 µg/mL; against Staphylococcus aureus [16] it was 12.5 µg/mL.
With `CC(=O)O.CCCCCCCCCNC1=NC(C)(C)NC(NCc2ccc(C)cc2)=N1`, the MIC worked out at 0.8 µg/mL with Staphylococcus aureus [1], 0.8 µg/mL against Staphylococcus aureus [2], 25 µg/mL in the experiment with Escherichia coli [3] and 50 µg/mL with Pseudomonas aeruginosa [4]. For the same molecule, the MBC in the experiment on Escherichia coli [5] came out at 6.3 µg/mL; against Staphylococcus aureus [6], 3.1 µg/mL; in the experiment on Pseudomonas aeruginosa [7] it was 3.1 µg/mL; in the experiment with Staphylococcus aureus [8] it was 12.5 µg/mL; in the experiment with Escherichia coli [9], 1.6 µg/mL; against Pseudomonas aeruginosa [10] it was 12.5 µg/mL. In addition, the MBC is 1.6 µg/mL against Escherichia coli [11]; 12.5 µg/mL against Staphylococcus aureus [12]; 6.3 µg/mL with Staphylococcus aureus [13]; 3.1 µg/mL with Staphylococcus aureus [14]; 3.1 µg/mL in the experiment with Pseudomonas aeruginosa [15]; 25 µg/mL in the experiment on Staphylococcus aureus [16].
For `CC(=O)O.CCCCCCCNC1=NC(C)(C)NC(Nc2ccccc2)=N1`, the minimum inhibitory concentration (MIC) is 6.3 µg/mL in the experiment with Staphylococcus aureus [1], 6.3 µg/mL with Staphylococcus aureus [2], 50 µg/mL in the experiment with Escherichia coli [3] and 100 µg/mL against Pseudomonas aeruginosa [4].
As to `CC(=O)O.CCCCCCCCNC1=NC(C)(C)NC(NCCCCCCCC)=N1`, the MIC in the experiment with Staphylococcus aureus [1] is 0.8 µg/mL; in the experiment with Staphylococcus aureus [2], 1.6 µg/mL; in the experiment with Escherichia coli [3] it was 100 µg/mL; against Pseudomonas aeruginosa [4], greater than 100 µg/mL.
`CC(=O)O.CCCCCCCCCCNC1=NC(C)(C)NC(NCc2ccccc2)=N1`: the minimal inhibitory concentration (MIC) in the experiment with Staphylococcus aureus [1] came to 0.4 µg/mL; with Staphylococcus aureus [2], 0.4 µg/mL; against Escherichia coli [3], 12.5 µg/mL; against Pseudomonas aeruginosa [4] it was 25 µg/mL. Further, the minimum bactericidal concentration (MBC) against Escherichia coli [5] was 25 µg/mL; with Staphylococcus aureus [6], 6.3 µg/mL; in the experiment on Pseudomonas aeruginosa [7] it was 1.6 µg/mL; with Staphylococcus aureus [8] it was 6.3 µg/mL; in the experiment on Escherichia coli [9] it was 6.3 µg/mL; against Pseudomonas aeruginosa [10], 3.1 µg/mL. In addition, the MBC was 12.5 µg/mL against Escherichia coli [11]; 6.3 µg/mL with Staphylococcus aureus [12]; 6.3 µg/mL against Staphylococcus aureus [13]; 6.3 µg/mL in the experiment with Staphylococcus aureus [14]; 3.1 µg/mL with Pseudomonas aeruginosa [15]; 12.5 µg/mL against Staphylococcus aureus [16].

The record behind these values is ChEMBL document CHEMBL1143313, “Synthesis of novel 4,6-di(substituted)amino-1,2-dihydro-1,3,5-triazine derivatives as topical antiseptic agents” (2009).
